Here are results for 7 molecules from ChEMBL document CHEMBL2412970, “Synthesis and anticancer activity of 2,4-disubstituted furo[3,2-b]indole derivatives” (Eur J Med Chem, 2013).

Experiment [1] concerns A498. In words: Ratio of YC-1 IC50 to compound IC50 for human A498 cells after 48 hrs by MTT assay. Format: functional.
The next experiment has as its system Detroit 551. Briefly: Cytotoxicity against human Detroit 551 cells after 48 hrs by MTT assay. Format: cell-based. Conditions: Detroit 551, 48 h.
The test system of experiment [2] is A498. Briefly: Cytotoxicity against human A498 cells after 48 hrs by MTT assay. The class given is functional, cell-based. The following applies: A498, 48 h.
For another experiment, the system named is COLO 205. In words: Cytotoxicity against human COLO205 cells after 48 hrs by MTT assay. Format: functional, cell-based. Conditions: COLO 205, 48 h. The essentials: (§1)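 Cells were treated with a range of concentrations for 48 h. Viability was read by MTT: formazan was dissolved in DMSO and absorbance read at 570 nm. Untreated or 0.1% DMSO cells served as control. Data are mean from three independent experiments. HL-60, H460 and COLO 205 were kept in RPMI-1640 with 10% FBS and penicillin/streptomycin.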

Experiment [3] in a line: Cytotoxicity against human Hep3B cells after 48 hrs by MTT assay. The class given is functional, cell-based, Hep 3B2.
A short description of experiment [4]: Cytotoxicity against human H460 cells after 48 hrs by MTT assay. Format: functional, cell-based. Conditions: NCI-H460, 48 h. The essentials:
as §1

For another experiment, the system named is HL-60. Briefly: Cytotoxicity against human HL60 cells after 48 hrs by MTT assay. The class given is functional, cell-based. Conditions: HL-60, 48 h. Put shortly: as §1

Consider `OCc1cc2c(o1)c1ccccc1n2Cc1ccc(CO)[se]1`, for which the “Ratio IC50” value in the experiment with A498 [1] stood at 1.5. Moreover, the IC50 in the experiment on Detroit 551 is above 50 µM; in the experiment with A498 [2], 0.23 µM; in the experiment with COLO 205 it was above 50 µM; in experiment [3], above 50 µM; in experiment [4], above 50 µM; in the experiment on HL-60, above 50 µM.

As to `COC(=O)c1cc2c(o1)c1ccccc1n2Cc1ccc(C(=O)OC)[se]1`, the IC50 is above 25 µM in the experiment on Detroit 551; above 50 µM in the experiment on A498 [2]; above 50 µM with COLO 205; above 25 µM in experiment [3]; above 25 µM in experiment [4]; above 25 µM in the experiment with HL-60.

`OCc1cc2c(o1)c1ccccc1n2Cc1ccccc1`: in the experiment with A498 [1], the “Ratio IC50” value is reported as 1.5. For the same molecule, the concentration for half-maximal inhibition (IC50) with Detroit 551 is above 50 µM; in the experiment on A498 [2] it was 0.24 µM; in the experiment with COLO 205, 30.6 µM; in experiment [3], 50 µM; in experiment [4], above 50 µM; with HL-60, above 50 µM.

Turning to `COC(=O)c1cc2c(o1)c1ccccc1n2Cc1cccc(Cl)c1`, the IC50 (in the experiment on Detroit 551; in the experiment with A498 [2]; in the experiment with COLO 205; in experiment [3]; in experiment [4]; in the experiment with HL-60) was above 50 µM in each case.

Turning to `OCc1ccc(Cn2c3ccccc3c3oc(CO)cc32)cc1`, the IC50 with Detroit 551 was above 50 µM; in the experiment with A498 [2], 0.47 µM; in the experiment on COLO 205, above 50 µM; in experiment [3], above 50 µM; in experiment [4], above 50 µM; in the experiment with HL-60, above 50 µM.

On to `COC(=O)c1cc2c(o1)c1ccccc1n2C`, for which the IC50 in the experiment on Detroit 551 was above 50 µM; with A498 [2] it was above 50 µM; in the experiment with COLO 205, above 50 µM; in experiment [3], above 50 µM; in experiment [4] it was 50 µM; in the experiment on HL-60 it was above 50 µM.

For the molecule `OCc1cc2c(o1)c1ccccc1n2Cc1cccc(F)c1`, the IC50 is above 50 µM with Detroit 551; 0.59 µM in the experiment on A498 [2]; above 50 µM in the experiment on COLO 205; 44 µM in experiment [3]; 50 µM in experiment [4]; 25 µM in the experiment on HL-60.
